≈ marks a conversion by molar mass, not a printed value. Calls of active or inactive are those of the source. The calls are words filed in the database; no cut-off is given here.
Legend:
Candida albicans [1] = experiment: Antifungal activity against ERG11/ERG3 knocked out Candida albicans SN152 assessed as zone of inhibition at 25 ug […] by disk diffusion method; type: functional, organism-based
Candida dubliniensis = experiment: Antifungal activity against Candida dubliniensis T-99 assessed as reduction in fungal cell growth incubated for 24 hrs by MTT based broth double dilution method; type: functional; conditions: T-99, 24 h
How it was run: (§1)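 Broth double-dilution in Casitone broth. Starter cultures were grown 24 or 48 h at 37 °C, 5% CO₂, diluted 1:100, and added to serial two-fold dilutions at 64 to 0.007 µg/mL. Final inoculum was 5 x 10^4 to 5 x 10^5 CFU/mL; DMSO was 0.0012–1.3%. Plates were incubated at 37 °C, 5% CO₂, then MTT was added for 2 h. MIC followed CLSI M27-A3. Triplicates, two independent experiments.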

Candida parapsilosis [2] = experiment: Antifungal activity against Candida parapsilosis ATCC 22019 assessed as reduction in fungal cell growth incubated for 24 hrs by MTT based broth double dilution method; type: functional; conditions: Lodderomyces parapsilosis, ATCC 22019, 24 h; how it was run: as §1
Candida parapsilosis [3] = experiment: Antifungal activity against Candida parapsilosis ATCC 90018 assessed as reduction in fungal cell growth incubated for 24 hrs by MTT based broth double dilution method; type: functional; conditions: Lodderomyces parapsilosis, ATCC 90018, 24 h; how it was run: as §1
Nakaseomyces glabratus [4] = experiment: Antifungal activity against Candida glabrata ATCC 66032 assessed as reduction in fungal cell growth incubated for 24 hrs by MTT based broth double dilution method; type: functional; conditions: ATCC 66032, 24 h; how it was run: as §1
Nakaseomyces glabratus [5] = experiment: Antifungal activity against Candida glabrata ATCC 2001 assessed as reduction in fungal cell growth incubated for 24 hrs by MTT based broth double dilution method; type: functional; conditions: ATCC 2001, 24 h; how it was run: as §1
Candida albicans [6] = experiment: Antifungal activity against Candida albicans SN152 assessed as zone inhibition at 25 ug incubated for 24 hrs by disk diffusion method; type: functional, organism-based
How it was run: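 Strains were streaked on YPD agar and grown at 30 °C: 24 h for parental SN152, 48 h for the erg11ΔΔ erg3ΔΔ mutant. Colonies were suspended in PBS and adjusted to OD 0.02 (SN152) or 0.03 (mutant), then spread on Casitone plates. A 6-mm disk loaded with 25 µg compound was placed centrally. Plates were incubated at 30 °C and photographed after 24 h.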

Candida albicans [7] = experiment: Antifungal activity against Candida albicans ATCC 90028 assessed as reduction in fungal cell growth incubated for 24 hrs by MTT based broth double dilution method; type: functional; conditions: ATCC 90028, 24 h; how it was run: as §1
[8] = test system: Meyerozyma guilliermondii; experiment: Antifungal activity against Candida guilliermondii T-47 assessed as reduction in fungal cell growth incubated for 24 hrs by MTT based broth double dilution method; type: functional; conditions: T-47, 24 h; how it was run: as §1
Cytochrome P450 3A4 = Cytochrome P450 3A4 (Homo sapiens, UniProt P08684); experiment: Inhibition of recombinant human CYP3A4 using Luciferin-PPXE as substrate preincubated for 10 mins followed by NADPH addition measured after 15 mins by luminometric method; type: ADME
Cytochrome P450 3A4, sequence (P08684 whole entry): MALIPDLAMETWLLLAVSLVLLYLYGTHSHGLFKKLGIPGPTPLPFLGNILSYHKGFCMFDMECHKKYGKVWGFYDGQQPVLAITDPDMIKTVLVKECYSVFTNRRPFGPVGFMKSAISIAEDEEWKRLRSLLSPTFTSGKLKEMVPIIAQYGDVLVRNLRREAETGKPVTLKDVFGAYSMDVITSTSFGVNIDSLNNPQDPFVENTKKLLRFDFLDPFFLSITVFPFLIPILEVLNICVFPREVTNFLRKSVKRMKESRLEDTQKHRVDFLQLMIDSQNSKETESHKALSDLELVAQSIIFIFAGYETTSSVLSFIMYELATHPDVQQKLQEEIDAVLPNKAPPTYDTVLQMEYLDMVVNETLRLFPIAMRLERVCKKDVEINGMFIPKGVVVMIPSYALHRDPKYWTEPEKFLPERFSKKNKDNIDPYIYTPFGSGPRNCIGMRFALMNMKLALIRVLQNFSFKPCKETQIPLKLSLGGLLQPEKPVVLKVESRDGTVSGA
How it was run: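 P450-Glo luminescent assay, Luciferin-PPXE substrate. Compound was mixed with membranes containing recombinant human CYP3A4; controls were vehicle with membranes lacking CYP3A4. After 10 min preincubation at 37 °C, NADPH regeneration reagent was added and the mixture kept 15 min at 37 °C. Luciferin detection reagent stopped the reaction; after 20 min at room temperature, luminescence was read. Duplicates.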

Candida albicans [9] = experiment: Antifungal activity against Candida albicans SN152 assessed as reduction in fungal cell growth incubated for 24 hrs by MTT based broth double dilution method; type: functional; conditions: SN152, 24 h; how it was run: as §1
Nakaseomyces glabratus [10] = experiment: Antifungal activity against Candida glabrata ATCC 66032 assessed as reduction in fungal cell growth incubated for 48 hrs by MTT based broth double dilution method; type: functional; conditions: ATCC 66032, 48 h; how it was run: as §1
Candida albicans [11] = experiment: Antifungal activity against Candida albicans ATCC 90028 assessed as reduction in fungal cell growth incubated for 48 hrs by MTT based broth double dilution method; type: functional; conditions: ATCC 90028, 48 h; how it was run: as §1
Nakaseomyces glabratus [12] = experiment: Antifungal activity against Candida glabrata 192 assessed as reduction in fungal cell growth incubated for 48 hrs by MTT based broth double dilution method; type: functional; conditions: Nakaseomyces glabratus, 192, 48 h; how it was run: as §1
Candida albicans [13] = experiment: Antifungal activity against Candida albicans P-87 assessed as reduction in fungal cell growth incubated for 24 hrs by MTT based broth double dilution method; type: functional; conditions: P-87, 24 h; how it was run: as §1
Candida albicans [14] = experiment: Antifungal activity against Candida albicans SN152 assessed as reduction in fungal cell growth incubated for 48 hrs by MTT based broth double dilution method; type: functional; conditions: SN152, 48 h; how it was run: as §1
Nakaseomyces glabratus [15] = experiment: Antifungal activity against Candida glabrata 192 assessed as reduction in fungal cell growth incubated for 24 hrs by MTT based broth double dilution method; type: functional; conditions: Nakaseomyces glabratus, 192, 24 h; how it was run: as §1
HEK-293T = experiment: Cytotoxicity against human HEK293T cells assessed as reduction in cell viability at 5 to 50 uM incubated for 24 hrs by XTT assay; type: cell-based
How it was run: (§2)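 HEK-293T were grown in DMEM with 10% FBS; HepG2 in RPMI with 15% FBS; both at 37 °C, 5% CO₂. Cells (4000 HepG2 or 7000 HEK-293T per well) were seeded on poly-D-lysine wells. After 24 h the medium was renewed and compounds added at 5–50 µM from 1 mM stocks in 10% DMSO/0.3% Tween/PBS. After 24 h more, XTT was added for 2 h at 37 °C; absorbance was read at 475 nm against 660 nm reference.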

[16] = Cytotoxicity against human HEK293T cells assessed as reduction in cell viability at 5 to 50 uM incubated for 24 hrs by XTT assay relative to control; type: cell-based, HEK-293T; conditions: HEK293T cells, read-out: INH
How it was run: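 HEK-293T cells were grown in DMEM with 10% FBS, 1% NEAA, 1% pyruvate and pen-strep-nystatin at 37 °C and 5% CO2. 7000 cells/well were seeded on poly-D-lysine-coated wells. After 24 h the medium was renewed and compounds were added at 5–50 µM from 1 mM stocks in 10% DMSO/0.3% Tween/PBS. After 24 h, XTT was added for 2 h at 37 °C, with absorbance read at 475 nm (reference 660 nm).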

[17] = Cytotoxicity against human HepG2 cells assessed as reduction in cell viability at 5 to 50 uM incubated for 24 hrs by XTT assay relative to control; type: cell-based; conditions: read-out: INH
How it was run: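 HepG2 cells were maintained in RPMI with 15% FBS, 1% NEAA, 1% pyruvate and pen-strep-nystatin at 37 °C and 5% CO2. 4000 cells/well were plated on poly-D-lysine coating and given fresh medium after 24 h. Compounds were dosed at 5–50 µM from 1 mM stocks in 10% DMSO/0.3% Tween/PBS and incubated 24 h. Viability was read by XTT (2 h, 37 °C) at 475 nm against 660 nm.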

HepG2 = experiment: Cytotoxicity against human HepG2 cells assessed as reduction in cell viability at 5 to 50 uM incubated for 24 hrs by XTT assay; type: cell-based; conditions: hepg2, 24 h; how it was run: as §2

Compound	inhibition zone (IZ) (Candida albicans [1])	MIC (Candida dubliniensis)	MIC (Candida parapsilosis [2])	MIC (Candida parapsilosis [3])	MIC (Nakaseomyces glabratus [4])	MIC (Nakaseomyces glabratus [5])	inhibition zone (IZ) (Candida albicans [6])	MIC (Candida albicans [7])	MIC [8]	MIC (Candida albicans [9])	MIC (Nakaseomyces glabratus [10])	MIC (Candida albicans [11])	MIC (Nakaseomyces glabratus [12])	MIC (Candida albicans [13])	MIC (Candida albicans [14])	MIC (Nakaseomyces glabratus [15])	Activity (HEK-293T)	cytotoxicity at 24 h, up to 50 µM [16]	cytotoxicity at 24 h, up to 50 µM [17]	Activity (HepG2)	further results
CCC(CC)Oc1ccc2cc(C(=O)NCC(O)(Cn3ccnc3)c3ccc(F)cc3F)c(=O)oc2c1 (racemic)	Active	0.25 µg/mL (≈ 0.489 µM)	0.25 µg/mL (≈ 0.489 µM)	0.125 µg/mL (≈ 0.244 µM)	2 µg/mL (≈ 3.91 µM)	4 µg/mL (≈ 7.82 µM)	Active	0.03 µg/mL (≈ 0.0586 µM)	0.125 µg/mL (≈ 0.244 µM)	0.03 µg/mL (≈ 0.0586 µM)	4 µg/mL (≈ 7.82 µM)	0.06 µg/mL (≈ 0.117 µM)	2 µg/mL (≈ 3.91 µM)	0.015 µg/mL (≈ 0.0293 µM)	0.06 µg/mL (≈ 0.117 µM)	1 µg/mL (≈ 1.95 µM)	–	–	–	–	IC50 (Cytochrome P450 3A4): 332 nM
CCC(CC)Oc1ccc2cc(C(=O)NCC(O)(Cn3ccnc3)c3ccc(Cl)cc3Cl)c(=O)oc2c1 (racemic)	–	0.25 µg/mL (≈ 0.459 µM)	0.5 µg/mL (≈ 0.918 µM)	0.125 µg/mL (≈ 0.23 µM)	2 µg/mL (≈ 3.67 µM)	2 µg/mL (≈ 3.67 µM)	–	0.03 µg/mL (≈ 0.0551 µM)	0.25 µg/mL (≈ 0.459 µM)	0.06 µg/mL (≈ 0.11 µM)	> 64 µg/mL	0.06 µg/mL (≈ 0.11 µM)	1 µg/mL (≈ 1.84 µM)	0.06 µg/mL (≈ 0.11 µM)	0.06 µg/mL (≈ 0.11 µM)	0.5 µg/mL (≈ 0.918 µM)	Non-Toxic	< 40%	< 40%	Non-Toxic	IC50 (Cytochrome P450 3A4): 251 nM
CC(=O)N1CCN(c2ccc(OCC3COC(Cn4ccnc4)(c4ccc(Cl)cc4Cl)O3)cc2)CC1 (racemic) [KETOCONAZOLE]	Active	0.007 µg/mL (≈ 0.0132 µM)	0.007 µg/mL (≈ 0.0132 µM)	0.007 µg/mL (≈ 0.0132 µM)	1 µg/mL (≈ 1.88 µM)	1 µg/mL (≈ 1.88 µM)	Active	0.007 µg/mL (≈ 0.0132 µM)	0.007 µg/mL (≈ 0.0132 µM)	0.007 µg/mL (≈ 0.0132 µM)	4 µg/mL (≈ 7.53 µM)	0.007 µg/mL (≈ 0.0132 µM)	0.125 µg/mL (≈ 0.235 µM)	0.007 µg/mL (≈ 0.0132 µM)	0.007 µg/mL (≈ 0.0132 µM)	0.06 µg/mL (≈ 0.113 µM)	Toxic	< 40%	< 40%	Toxic	–
OC(Cn1cncn1)(Cn1cncn1)c1ccc(F)cc1F [FLUCONAZOLE]	inactive	4 µg/mL (≈ 13.1 µM)	2 µg/mL (≈ 6.53 µM)	1 µg/mL (≈ 3.27 µM)	64 µg/mL (≈ 209 µM)	64 µg/mL (≈ 209 µM)	Active	0.5 µg/mL (≈ 1.63 µM)	4 µg/mL (≈ 13.1 µM)	0.25 µg/mL (≈ 0.816 µM)	> 64 µg/mL	0.5 µg/mL (≈ 1.63 µM)	8 µg/mL (≈ 26.1 µM)	0.25 µg/mL (≈ 0.816 µM)	1 µg/mL (≈ 3.27 µM)	8 µg/mL (≈ 26.1 µM)	Non-Toxic	< 40%	< 40%	Non-Toxic	–
CC[C@@H]([C@H](C)O)n1ncn(-c2ccc(N3CCN(c4ccc(OC[C@@H]5CO[C@@](Cn6cncn6)(c6ccc(F)cc6F)C5)cc4)CC3)cc2)c1=O [POSACONAZOLE]	–	0.03 µg/mL (≈ 0.0428 µM)	0.03 µg/mL (≈ 0.0428 µM)	0.015 µg/mL (≈ 0.0214 µM)	1 µg/mL (≈ 1.43 µM)	1 µg/mL (≈ 1.43 µM)	–	0.007 µg/mL (≈ 0.00999 µM)	0.03 µg/mL (≈ 0.0428 µM)	0.007 µg/mL (≈ 0.00999 µM)	> 64 µg/mL	0.007 µg/mL (≈ 0.00999 µM)	0.125 µg/mL (≈ 0.178 µM)	0.007 µg/mL (≈ 0.00999 µM)	0.007 µg/mL (≈ 0.00999 µM)	0.125 µg/mL (≈ 0.178 µM)	Toxic	< 40%	< 40%	Toxic	–

From ChEMBL document CHEMBL4351026, “Antifungal activity, mode of action variability, and subcellular distribution of coumarin-based antifungal azoles” (Eur J Med Chem, 2019)
